# Results collected from several papers.
# Each line is one published result; the experiments were not run side by side.
# Target: Casein kinase I isoform epsilon (CSNK1E, Homo sapiens, UniProt P49674)
Compound,test,conditions,remaining binding [%]
CC(=O)C1=C(C)N(c2cccc(C(F)(F)F)c2)C(=O)N[C@@H]1c1ccc(C#N)nc1,"cell-free assay, competition with immobilised ligand",1 µM,100
CNC(=O)[C@@H]1CC[C@@H](n2c(-c3ccc4cnccc4c3)nc3ccc(C(=O)NCc4cccc(C(N)=O)c4)cc32)C1,"binding, competition with immobilised ligand",1 µM,100
O=C(Nc1c[nH]nc1C(=O)NC1CCNCC1)c1cc(F)cc(F)c1,"binding, competition with immobilised ligand",1 µM,73
CN(C)c1nccc(-c2cnc3ncccn23)n1,binding,1 µM,65
O=c1nc(-c2ccccn2)sc2ccccc12,"binding, competition with immobilised ligand",1 µM,88
COc1cnc(Nc2cccc(S(N)(=O)=O)c2)nc1N1CCN(c2ccccc2)C(=O)C1,"binding, competition with immobilised ligand",1 µM,100
N[C@H]1CCN(c2nccc(-c3cnn4ncccc34)n2)C1,binding,1 µM,47
O=C(NCCCN1CCOCC1)c1ccc(Nc2ncc(Cl)c(-c3ccc(Cl)s3)n2)cc1,"binding, competition with immobilised ligand",1 µM,100
Nc1ncc2c(n1)-c1c([nH]c3ccc(C#CC4CC4)cc13)CCCC2,"binding, competition with immobilised ligand",1 µM,100
O=C1NC(c2ccccn2)Sc2ccccc21 (stereo not shown),"cell-free assay, competition with immobilised ligand",1 µM,98
O=C(c1ccc(Nc2nccc(-c3cc4ccccc4s3)n2)cc1)N1CCC(N2CCCC2)CC1,"binding, competition with immobilised ligand",1 µM,100
CN(C)c1ncc(F)c(-c2cnn3ncccc23)n1,binding,1 µM,100
CNCc1ccccc1-c1csc([C@@H](C)Nc2nc(C)nc3cc(OC)c(OC)cc23)c1,"cell-free assay, competition with immobilised ligand",1 µM,99
F[C@@H]1CCN(c2nccc(-c3cnn4ncccc34)n2)C1,binding,1 µM,85
c1cncc(-c2cccc(Nc3nccc(NC4CCCCC4)n3)c2)c1,"binding, competition with immobilised ligand",10 µM,11
CN(c1nccc(-c2cnn3ncccc23)n1)C1CC1,binding,1 µM,100
Cc1cc(C)c(-n2ccn3nc(-c4cccnc4)cc23)cc1NC(=O)c1cc(C#N)cc(S(F)(F)(F)(F)F)c1,"cell-free assay, competition with immobilised ligand",0.1 µM,98.7
O=C(c1ccc(Nc2ncc(Cl)c(-c3cc4ccccc4s3)n2)cc1)N1CCC(N2CCCC2)CC1,"binding, competition with immobilised ligand",1 µM,100
Cc1cc(NC(=O)c2cccc(S(F)(F)(F)(F)F)c2)cc(-n2ccn3nc(-c4cccnc4)cc23)c1,"cell-free assay, competition with immobilised ligand",1 µM,75.7
C[C@@H]1CCN(c2nccc(-c3cnn4ncccc34)n2)C1,binding,1 µM,86
O=C(NCc1ncc(C(F)(F)F)cc1Cl)c1ccc2c(c1)C1(CCS(=O)(=O)CC1)[C@H](C1CC1)N2S(=O)(=O)c1ccc(F)cc1,"cell-free assay, competition with immobilised ligand",1 µM,100
c1cnn2ncc(-c3ccnc(N4CCC45COC5)n3)c2c1,binding,1 µM,53
